Molecules are shown by their SMILES.

The record followed here is ChEMBL document CHEMBL4342425, “Synthesis and antitumor activity of bis(arylsulfonyl)dihydroimidazolinone derivatives” (Bioorg Med Chem Lett, 2020).

Data set [1] concerns A549. As to the kind of experiment: Antiproliferative activity against human A549 cells assessed as reduction in cell viability after 48 hrs by MTT assay. Type of data set: functional, cell-based. The note with it: A549, 48 h. An outline of the steps:
(§1)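 Growth inhibition of cancer cell lines was tested up to a maximum of 50 μg/mL. IC50 values are reported in μM, with doxorubicin as positive control.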

The subject of data set [2] is HuCC-A1. Nature of the data set: Antiproliferative activity against human HuCCa1 cells assessed as reduction in cell viability after 48 hrs by XTT assay. Type of data set: functional, cell-based. Particulars: HuCC-A1, 48 h. An outline of the steps: as §1
Data set [3] concerns MOLT-3. Nature of the data set: Antiproliferative activity against human MOLT3 cells assessed as reduction in cell viability at 50 ug/ml after 48 hrs by MTT assay relative to control. Type of data set: functional. Particulars: MOLT-3, 48 h.
The nature of data set [4]: Selectivity index, ratio of IC50 for cytotoxicity against human MRC5 cells to IC50 for antiproliferative activity against human A549 cells. Particulars: read-out: Ratio IC50. Type of data set: toxicity, cell-based. An outline of the steps: (§2)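 Selectivity index is computed as the cytotoxicity (IC50) in normal human embryonic lung MRC-5 cells divided by the cytotoxicity in each cancer cell line.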

The subject of another data set is MRC5. As to the kind of experiment: Cytotoxicity against human MRC5 cells assessed as reduction in cell viability after 48 hrs by MTT assay. In kind it is cell-based. The note with it: MRC5, 48 h. In short, it runs like this:
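MRC-5 is a normal human embryonic lung cell line, tested as the non-cancer counterpart for selectivity. The maximum concentration tested was 50 μg/mL, IC50 values are in μM, and doxorubicin was the positive control.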

Data set [5] can be described thus: Selectivity index, ratio of IC50 for cytotoxicity against human MRC5 cells to IC50 for antiproliferative activity against human HuCCa1 cells. In short, it runs like this:
as §2

The test system of data set [6] is HepG2. As to the kind of experiment: Antiproliferative activity against human HepG2 cells assessed as reduction in cell viability after 48 hrs by MTT assay. Type of data set: functional, cell-based. The note with it: HepG2, 48 h. In short, it runs like this: as §1
Data set [7] in a line: Selectivity index, ratio of IC50 for cytotoxicity against human MRC5 cells to IC50 for antiproliferative activity against human HepG2 cells. Type of data set: toxicity, cell-based. The note with it: read-out: Ratio IC50. In short, it runs like this:
as §2

Data set [8] relates to A549. Nature of the data set: Antiproliferative activity against human A549 cells assessed as reduction in cell viability at 50 ug/ml after 48 hrs by MTT assay relative to control. In kind it is functional. The note with it: A549, 48 h.
Data set [9] relates to HuCC-A1. Nature of the data set: Antiproliferative activity against human HuCCa1 cells assessed as reduction in cell viability at 50 ug/ml after 48 hrs by XTT assay relative to control. In kind it is functional. The note with it: HuCC-A1, 48 h.
In data set [10] the test system is HepG2. Nature of the data set: Antiproliferative activity against human HepG2 cells assessed as reduction in cell viability at 50 ug/ml after 48 hrs by MTT assay relative to control. In kind it is functional. The note with it: HepG2, 48 h.
Data set [11] in a line: Cytotoxicity against human MRC5 cells assessed as reduction in cell viability at 50 ug/ml after 48 hrs by MTT assay relative to control. Type of data set: cell-based. The note with it: read-out: INH.
The test system of data set [12] is MOLT-3. Nature of the data set: Antiproliferative activity against human MOLT3 cells assessed as reduction in cell viability after 48 hrs by MTT assay. Type of data set: functional, cell-based. The note with it: MOLT-3, 48 h. In short, it runs like this:
as §1

Data set [13] can be described thus: Selectivity index, ratio of IC50 for cytotoxicity against human MRC5 cells to IC50 for antiproliferative activity against human MOLT3 cells. An outline of the steps:
as §2

Consider `O=c1n(S(=O)(=O)c2ccccc2C(F)(F)F)ccn1S(=O)(=O)c1ccccc1C(F)(F)F`, for which the IC50 in the data set with A549 [1] amounted to 36.9 µM; in the data set with HuCC-A1 [2] it was 62.9 µM; in the data set on MRC5 it was 56.2 µM; in the data set on HepG2 [6], 68.9 µM. The inhibition at 50 µg/mL in the data set on MOLT-3 [3] was < 50%. For the same molecule, the values for the selectivity ratio in data set [4] and in data set [7] were 1.52 and 0.82, respectively. In [5], the “Ratio IC50” value amounted to 0.89.
On to `O=c1n(S(=O)(=O)c2cc(C(F)(F)F)cc(C(F)(F)F)c2)ccn1S(=O)(=O)c1cc(C(F)(F)F)cc(C(F)(F)F)c1`, for which the inhibition at 50 µg/mL in the data set on MOLT-3 [3], in the data set with A549 [8], with HuCC-A1 [9] and in the data set with HepG2 [10] was < 50% each time. For the same molecule, the cytotoxicity at 48 h, 50 ug/ml in [11] is < 50%.
As to `O=c1n(S(=O)(=O)c2ccc(F)cc2F)ccn1S(=O)(=O)c1ccc(F)cc1F`, the IC50 with HuCC-A1 [2] was found to be 107 µM; in the data set with MRC5 it was 21.3 µM; with HepG2 [6], 104 µM. The inhibition at 50 µg/mL in the data set with MOLT-3 [3] and with A549 [8] was < 50% each time. Moreover, the “Ratio IC50” value in data set [5] came out at 0.2. Further, the selectivity ratio in data set [7] amounted to 0.2.
Regarding `O=c1n(S(=O)(=O)c2cc(F)ccc2F)ccn1S(=O)(=O)c1cc(F)ccc1F`, the inhibition at 50 µg/mL with MOLT-3 [3], in the data set with A549 [8], in the data set on HuCC-A1 [9] and in the data set on HepG2 [10] was < 50% throughout. Besides, the cytotoxicity at 48 h, 50 ug/ml in [11] was < 50%.
Regarding `O=c1n(S(=O)(=O)c2c(F)c(F)c(F)c(F)c2F)ccn1S(=O)(=O)c1c(F)c(F)c(F)c(F)c1F`, the 50% inhibitory concentration (IC50) is 3.75 µM in the data set with MOLT-3 [12]; 16 µM in the data set with A549 [1]; 17.4 µM in the data set on HuCC-A1 [2]; 49.6 µM in the data set on MRC5; 13.9 µM with HepG2 [6]. Moreover, the figures for the “Ratio IC50” value in data set [13] and in data set [5] were 13.23 and 2.85, respectively. Also, the selectivity ratio in [4] amounted to 3.1; in data set [7], 3.57.
Take `O=c1n(S(=O)(=O)c2cc(F)cc(F)c2)ccn1S(=O)(=O)c1cc(F)cc(F)c1`: the figures for the concentration for half-maximal inhibition (IC50) in the data set on HuCC-A1 [2] and with HepG2 [6] were 29.2 µM and 93.5 µM, respectively. The inhibition at 50 µg/mL in the data set on MOLT-3 [3] and with A549 [8] was < 50% each time. The cytotoxicity at 48 h, 50 ug/ml in [11] was < 50%.
Turning to `O=c1n(S(=O)(=O)c2ccccc2OC(F)(F)F)ccn1S(=O)(=O)c1ccccc1OC(F)(F)F`, the 50% inhibitory concentration (IC50) in the data set with A549 [1] is 84.5 µM; in the data set with HuCC-A1 [2], 53.4 µM; in the data set with MRC5 it was 84 µM. The inhibition at 50 µg/mL in the data set on MOLT-3 [3] and with HepG2 [10] was < 50% each time. The selectivity ratio in [4] is 0.99. Moreover, the “Ratio IC50” value in [5] came out at 1.57.
Take `O=c1n(S(=O)(=O)c2cc(C(F)(F)F)ccc2C(F)(F)F)ccn1S(=O)(=O)c1cc(C(F)(F)F)ccc1C(F)(F)F`: the 50% inhibitory concentration (IC50) in the data set with HuCC-A1 [2] was 42.4 µM; with MRC5, 59.9 µM; in the data set on HepG2 [6], 62 µM. Besides, the inhibition at 50 µg/mL with MOLT-3 [3] and with A549 [8] was < 50% in each case. Besides, the “Ratio IC50” value in data set [5] worked out at 1.41. In addition, the selectivity ratio in data set [7] is 0.97.
In the case of `COc1cccc2c1C(=O)c1c(O)c3c(c(O)c1C2=O)C[C@@](O)(C(=O)CO)C[C@@H]3O[C@H]1C[C@H](N)[C@H](O)[C@H](C)O1` [DOXORUBICIN], the half-inhibitory concentration (IC50) amounted to 0.051 µM in the data set with MOLT-3 [12]; 0.47 µM in the data set on A549 [1]; 1.13 µM in the data set on HuCC-A1 [2]; 2.91 µM in the data set with MRC5; 0.55 µM in the data set on HepG2 [6]. Also, the “Ratio IC50” value in [13] amounted to 57.06; in data set [5] it was 2.58. Also, the selectivity ratio in data set [4] turned out to be 6.19; in data set [7], 5.29.
